Experiments:
[1] = system: Jurkat; experiment: Ratio of IC50 of mutant Jurkat leukemia (JLD) to the IC50 of Jurkat leukemia (JLC sensitive, wild type); type: functional, Homo sapiens
In short: (§1)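 Jurkat lines were each plated at 3.75 × 10³ per well and grown 4 days with drug: parental JL_C, amsacrine-resistant JL_A and doxorubicin-resistant JL_D. Growth was read by sulforhodamine assay. IC50 is the concentration giving 50% of control cell number. Ratio is IC50 in JL_A or JL_D divided by IC50 in JL_C.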

[2] = system: Jurkat; experiment: Ratio of IC50 of Jurkat leukemia amsacrine (JLA) to the IC50 of Jurkat leukemia (JLC sensitive, wild type); type: functional, Homo sapiens; in short: as §1
[3] = system: Jurkat; experiment: Inhibitory concentration required to reduce human Jurkat leukemia (JLC sensitive, wild type) cell number to 50% of control cultures; type: functional, cell-based
[4] = system: P388; experiment: Inhibitory concentration required to reduce murine p388 leukemia cell number to 50% of control cultures; type: functional, cell-based; details: Mus musculus
[5] = system: LLTC cell line; experiment: Inhibitory concentration required to reduce Lewis lung carcinoma cell number to 50% of control cultures; type: functional, cell-based; details: Mus musculus
In short: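 Lewis lung carcinoma cells seeded at 10³ per well and exposed to drug for 4 days. Growth read by sulforhodamine assay; IC50 is the drug concentration (nM) that cuts cell number to 50% of control cultures. Value is the mean of at least two independent determinations done in duplicate; coefficient of variation 7.9–8.5%.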

SMILES	Ratio [1]	Ratio [2]	IC50 [3]	IC50 [4]	IC50 [5]
CN(C)CCNC(=O)c1cccc2cc3cc(Cl)ccc3nc12	1	0.8	753 nM	250 nM	469 nM
CN(C)CCNC(=O)c1cccc2cc3cc(C(C)(C)C)ccc3nc12	1.2	1.1	4390 nM	6300 nM	4590 nM
CN(C)CCNC(=O)c1cccc2cc3cccc(C(F)(F)F)c3nc12	5	4.4	75 nM	18 nM	17 nM
CN(C)CCNC(=O)c1cccc2cc3cccnc3nc12	1.2	1.1	1420 nM	340 nM	452 nM
Cc1cccc2cc3cccc(C(=O)NCCN(C)C)c3nc12	4.8	4.6	46 nM	6.4 nM	5.6 nM
CN(C)CCNC(=O)c1cccc2cc3cc(Br)ccc3nc12	1	0.8	756 nM	87 nM	447 nM
Cc1ccc2nc3c(C(=O)NCCN(C)C)cccc3cc2c1	1.1	1	1350 nM	330 nM	735 nM
CN(C)CCNC(=O)c1cccc2cc3cc(F)ccc3nc12	2.1	1.8	424 nM	55 nM	158 nM
CN(C)CCNC(=O)c1ccc2nc3c(C(=O)NCCN(C)C)cccc3cc2c1	1	0.6	1120 nM	890 nM	2830 nM
CN(C)CCNC(=O)c1cccc2cc3ccc(N(C)C)cc3nc12	0.85	0.6	212 nM	260 nM	272 nM
CN(C)CCNC(=O)c1cccc2cc3ccc(C(F)(F)F)cc3nc12	1	0.9	1350 nM	1130 nM	1750 nM
CN(C)CCNC(=O)c1cccc2cc3ccc(Br)cc3nc12	1.1	0.9	446 nM	160 nM	230 nM
CCc1cccc2cc3cccc(C(=O)NCCN(C)C)c3nc12	4.4	4.1	137 nM	18 nM	20 nM
CN(C)CCNC(=O)c1cccc2cc3cc(N(C)C)ccc3nc12	1.8	1.8	2480 nM	1100 nM	1680 nM
Cc1ccc2cc3cccc(C(=O)NCCN(C)C)c3nc2c1	1.5	1.3	625 nM	96 nM	176 nM
CCc1ccc2nc3c(C(=O)NCCN(C)C)cccc3cc2c1	1.85	1.55	1840 nM	240 nM	346 nM
CN(C)CCNC(=O)c1cccc2cc3cc(-c4ccccc4)ccc3nc12	6.5	3	240 nM	94 nM	168 nM
COc1cccc2cc3cccc(C(=O)NCCN(C)C)c3nc12	5.6	4.9	111 nM	26 nM	36 nM
CN(C)CCNC(=O)c1cccc2cc3cccc(F)c3nc12	5.6	4.5	103 nM	14 nM	21 nM
COc1ccc2nc3c(C(=O)NCCN(C)C)cccc3cc2c1	1.1	1	1590 nM	580 nM	810 nM
